Screening data (PubChem BioAssay)
Many of the other results were omitted from the sample, so hits are more common in it than they were.
RORA inh – RORA (human) inhibition; CHO-K1 Gal4-RORA LBD luciferase reporter, luminescence; 65,000 tested, 0.43% active; P35398; inhibition, % at 10 µM;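 active = inhibition above the mean of all tested compounds plus 3 SD, cut at about 52% in these data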;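 note: 0% = RORA-transfected cells with DMSO and 100% = mock-transfected cells lacking RORA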
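Test system: CHO-K1 cells with Gal4-hRORA LBD fusion and pG5-luc reporter | Timing: 20 h compound treatment, 37 °C | Detection: Luminescence from basal luciferase reporter expression | Read-out basis: % inhibition of basal luciferase versus +RORA/-RORA DMSO controls | Repeats: One measurement per compound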
* = called active by the depositor.

SMILES	RORA inh
C[C@H]1CCC/C=C/C2C[C@H](O)CC2[C@H](O)/C=C/C(=O)O1 (some centres undefined)	84*
CC(C(=O)N1CCC2(CC1)OCCO2)C1Sc2ccccc2NC1=O (centres undefined)	10
Cc1ccc(S(=O)(=O)N(C)CCCC(=O)N2CCN(c3ccccn3)CC2)cc1	13
CCn1nc(-c2ccccc2)nc2c(=O)n(C)c(=O)nc1-2	93*
CC[C@@H]1C(=O)OC[C@@H]1Cc1cncn1C	9
CC(C)c1cccc(C(C)C)c1OCCn1ccnc1	20
O=C(C1CC(c2ccc(Cl)c(Cl)c2)=NO1)N1CCC2(CC1)OCCO2 (centres undefined)	-73
CC(=O)C1(c2ccccc2)CCNCC1	-5
O=C(C1CCCO1)N1CCC2(CC1)OCCO2 (centres undefined)	16
CC1=NOC2(C)Nc3ncnn3C(c3ccccc3)C12 (centres undefined)	14
